Laboratory results taken from PMC3163381 (Biochemistry, 2011).

Columns and labels:
[1] = Stability of AI-1 in water and phosphate buffer; format: physicochemical
Procedure, shortened: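 Test compound was held in deionized water and in phosphate buffer at pH 7.4, and followed over several days. Half-life was determined in the buffer.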

[2] = Surface tension measurements at the air-water interface; format: physicochemical; conditions: for surface activity at the air-water interface: result in words
[3] = test system: MscS; experiment: Patch-clamp of MscS in giant spheroplast patches, activation midpoint; format: biochemical, E. coli
Procedure, shortened: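 Giant spheroplasts from cephalexin-treated E. coli MJF 465 (mscS/mscK/mscL) expressing WT MscS. Excised inside-out patches in symmetrical 200mM KCl, 45mM MgCl2, 5mM CaCl2, 5mM HEPES (pH 7.4, KOH); bath had 400mM sucrose added. Test compound was perfused into the bath (cytoplasmic side). p0.5 was taken from 1 s pressure ramps, first within 1 min, then tracked over time, and normalized to pre-addition control.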

[4] = Pressure-area isotherms of lipid monolayers with the substance in the subphase; format: physicochemical, Escherichia coli; conditions: for increase in the lipid molecular area: 1 mM in subphase, at 35 mN/m (monolayer-bilayer equivalence pressure)
[5] = Solubility and stock solution observations in aqueous solution; conditions: result in words

Compound	stability in pure water ([1]; deionized water, result in words)	half-life ([1]; phosphate buffer at pH 7.4) [h]	Γ, surface excess ([2]; Gibbs isotherm fit, 100 mM KCl, 5 mM HEPES pH 7.4)	AS, molecular area at the surface ([2]; air-water interface, from Gibbs isotherm fit) [Å^2]	decrease of surface tension of the solution ([2]; at 1–5 mM, aqueous buffer pH 7.4)	log Kmemb, membrane partitioning coefficient ([2]; calculated from AS and KAW according to Suomalainen)	KAW, propensity toward air-water interface ([2]; extrapolated Gibbs isotherm fit, pH 7.4) [M⁻¹]	shift of MscS p0.5 toward higher tension ([3]; 1 mM AI-1 from cytoplasmic side, relative to untreated control) [%]	lateral pressure increase in monolayers ([4]; at lipid area of 68–70 Å^2, Fig. 4A)	surface activity at the air-water interface [2]	effect on the activation midpoint of MscS ([3]; up to 1 mM in the bath, result in words, listed as AI-2)	increase in the lipid molecular area [4] [%]	solubility in aqueous solution [5]	level at which p0.5 stabilizes above the control ([3]; 2.5 mM indole, after return)	transient shift of MscS activation curve towards higher tension ([3]; 2.5 mM indole, cytoplasmic side, naive patch)
CCCCCCCC(=O)CC(=O)N[C@H]1CCOC1=O [AI-1, N-(3-Oxodecanoyl)-L-homoserine lactone]	stable in pure water in the course of several days	130	3.4*10^−6 mol/m^2	49	~ 17 mN/m	1.94	5600	≤ 23	~ 5 mN/m						
CC(=O)C(=O)C(O)CO (centres unmarked) [AI-2 (Methyl), 4,5-dihydroxy-2,3-pentanedione]										did not show any appreciable surface activity	no detectable shifts	2			
c1ccc2[nH]ccc2c1 [Indole]										did not show any appreciable surface activity		5	limited solubility	~ 4%	~ 20%
